Measurements pooled from the literature.
Lines come from different studies, so protocols differ.
Target: Alpha-glucosidase MAL12 (MAL12, Saccharomyces cerevisiae S288c, UniProt P53341)
Read-out: enzyme activity
Action: inhibitor

SMILES | technique | pH | IC50
Cc1ccc(-c2nn(-c3ccccc3)cc2C2C3=C(CC(C)(C)CC3=O)n3c(=O)c4ccccc4c(=O)n32)cc1 (stereo not drawn) | absorbance |  | 282 µM
Nc1c(-c2ccccc2)nc2ncnn2c1-c1cccc(Cl)c1 | absorbance |  | 82.5 µM
CCCCCCCCCCCC(=O)OCC(C)(C)CC1=C(O)C(=O)c2ccccc2C1=O |  |  | 2.6 µM
CC1(C)CC(=O)C2=C(C1)n1c(=O)c3ccccc3c(=O)n1C2c1cn(-c2ccccc2)nc1-c1ccc(Br)cc1 (stereo not drawn) | absorbance |  | 353 µM
COc1ccc(-c2nc3ncnn3c(-c3cccs3)c2N)cc1 | absorbance |  | 120 µM
C[C@@H]1CN(C(=O)Nc2ccc(C(F)(F)F)cc2)CCN1c1ccnc(Nc2ccc(Cl)c(O)c2)n1 | absorbance | pH 6.9 | 2.08 µM
Cc1ccc(-c2nc3ncnn3c(-c3ccc(Br)cc3)c2N)cc1 | absorbance |  | 68.7 µM
C[C@H]1CN(C(=O)Nc2ccc(C(F)(F)F)cc2)CCN1c1ccnc(Nc2cccc([N+](=O)[O-])c2)n1 | absorbance | pH 6.9 | 1.03 µM
CC1(C)CC(=O)C2=C(C1)n1c(=O)c3ccccc3c(=O)n1C2c1cn(-c2ccccc2)nc1-c1ccc(Cl)cc1 (stereo not drawn) | absorbance |  | 209 µM
C[C@H]1CN(C(=O)Nc2ccc(C(F)(F)F)cc2)CCN1c1ccnc(Nc2ccc(Cl)c(OCc3ccccc3)c2)n1 | absorbance | pH 6.9 | 1.5 µM
COc1cc(O)c2c(c1)oc(=O)c1c3cc(O)c(O)cc3oc21 | absorbance |  | 39.1 µM
C[C@H]1CN(C(=O)Nc2ccc(C(F)(F)F)cc2)CCN1c1ccnc(Nc2ccc(Cl)c(Cl)c2)n1 | absorbance | pH 6.9 | 1.69 µM
CCCCCCCCCCCCCC(=O)OCC(C)(C)CC1=C(O)C(=O)c2ccccc2C1=O |  |  | 5.3 µM
C[C@H]1CN(C(=O)Nc2ccc(C(F)(F)F)cc2)CCN1c1ccnc(Nc2ccc(C(F)(F)F)cc2)n1 | absorbance | pH 6.9 | 2.63 µM
CC(=O)C1=C(C)n2c(=O)c3ccccc3c(=O)n2C1c1cn(-c2ccccc2)nc1-c1ccc(C)cc1 (stereo not drawn) | absorbance |  | 167 µM
